Reference: ChEMBL document CHEMBL2163189, “Discovery and characterization of an inhibitor of glucosylceramide synthase” (J Med Chem, 2012)

How the values were obtained:
[1] = Half life in CD rat at 5 mg/kg; format: ADME, organism-based; design: dose 5 mg/kg; conditions: in vivo
Summary of the method: (§1)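 Female CD rats, n = 3, given 5 mpk. The HCl salt in saline served as both the oral and the iv formulation. Values are mean ± SD.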

[2] = Oral bioavailability in CD rat at 5 mg/Kg; format: ADME, organism-based; conditions: in vivo; summary of the method: as §1
[3] = Clearance in CD rat at 5 mg/kg; format: ADME, organism-based; design: dose 5 mg/kg; conditions: in vivo; summary of the method: as §1
[4] = Volume of distribution at steady state in CD rat at 5 mg/Kg; format: ADME, organism-based; conditions: in vivo, read-out: Vdss; summary of the method: as §1
[5] = AUC ( 0 to t) in CD rat at 5 mg/kg; format: ADME, organism-based; design: dose 5 mg/kg; conditions: plasma; summary of the method: as §1
[6] = Cmax in CD rat at 5 mg/kg; format: ADME, organism-based; design: dose 5 mg/kg; conditions: in vivo; summary of the method: as §1
[7] = Tmax in CD rat at 5 mg/kg; format: ADME, organism-based; design: dose 5 mg/kg; conditions: in vivo; summary of the method: as §1
[8] = Drug uptake in C57BL6 mouse liver at 10 mg/kg, po after 24 hrs; format: ADME, organism-based; design: dose 10 mg/kg, route oral; conditions: read-out: Drug uptake
Summary of the method: (§2)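 Male C57BL6 mice, n = 3, given a single oral dose of 10 mpk. Compound levels in tissue or plasma were measured 24 h after the dose. Values are mean ± SD.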

[9] = Plasma concentration in C57BL6 mouse at 10 mg/kg, po after 24 hrs; format: ADME, organism-based; design: dose 10 mg/kg, route oral; summary of the method: as §2
[10] = Drug uptake in C57BL6 mouse muscle at 10 mg/kg, po after 24 hrs; format: ADME, organism-based, Muscle tissue; design: dose 10 mg/kg, route oral; conditions: read-out: Drug uptake; summary of the method: as §2
[11] = Drug uptake in C57BL6 mouse Fat at 10 mg/kg, po after 24 hrs; format: ADME, organism-based; design: dose 10 mg/kg, route oral; conditions: fat (adipose tissue), read-out: Drug uptake; summary of the method: as §2
[12] = Metabolic stability in mouse liver microsome assessed as compound conversion at 15 uM after 30 mins; format: ADME; conditions: liver microsomes, read-out: Drug metabolism
[13] = Plasma concentration in mouse at 100 mg/kg, po after 4 hrs; format: ADME, organism-based; design: dose 100 mg/kg, route oral
Summary of the method: (§3)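 Female nude mice (n = 3) given 100 mpk orally. Plasma compound levels measured 1 and 4 h after dosing, reported as mean ± SD.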

[14] = Plasma concentration in mouse at 100 mg/kg, po after 1 hr; format: ADME, organism-based; design: dose 100 mg/kg, route oral; summary of the method: as §3

Cl.NC1C[C@H]2CC[C@@H](C1)N2C(=O)[C@H](Cc1ccc(Br)cc1)NC(=O)C1(c2ccc(OC(F)(F)F)cc2)CC1 (stereo partly drawn) showed a half-life [1] of 25.3 h, a bioavailability [2] of 88.1% and a clearance [3] of 0.575 L/h/kg. For the same compound, the Vd [4] was 19.3 L/kg, the AUC(0-t) [5] was 5.8 µM·h and the Cmax [6] was 0.3 µM. It also gave a Tmax [7] of 8 h, a concentration at 24 h [8] of 5.9 µM and a concentration at 24 h [9] of 0.5 µM. It also gave a concentration at 24 h [10] of 1.8 µM and a concentration at 24 h [11] of 0.8 µM.

O=C([C@H](Cc1ccc(Br)cc1)NC(=O)C1(c2ccc(Cl)cc2Cl)CC1)N1CCC(O)CC1 gave a metabolised at 0.5 h, 15 µM [12] of 30%.

In the case of NC1CCN(C(=O)[C@H](Cc2ccc(Br)cc2)NC(=O)C2(c3ccc(Cl)cc3Cl)CC2)CC1, the metabolised at 0.5 h, 15 µM [12] is reported as 50%.

Compound NC1CCCC(NC(=O)[C@H](Cc2ccc(Cl)cc2Cl)NC(=O)C2(c3ccc(Cl)cc3Cl)CC2)C1 (stereo partly drawn) has a metabolised at 0.5 h, 15 µM [12] of 10%.

NC1C[C@H]2CC[C@@H](C1)N2C(=O)[C@H](Cc1ccc(Cl)cc1Cl)NC(=O)C1(c2ccc(Cl)cc2Cl)CC1 (stereo partly drawn) showed a metabolised at 0.5 h, 15 µM [12] of 20%.

For NC1C[C@H]2CC[C@@H](C1)N2C(=O)[C@H](Cc1ccc(Br)cc1)NC(=O)C1(c2ccc(Cl)cc2Cl)CC1 (stereo partly drawn), the metabolised at 0.5 h, 15 µM [12] was 20%.

For NC1C[C@H]2CC[C@@H](C1)N2C(=O)[C@H](Cc1ccc(Cl)cc1Cl)NC(=O)C1(c2ccc(OC(F)(F)F)cc2)CC1 (stereo partly drawn), the metabolised at 0.5 h, 15 µM [12] was 8%.

Work on NC1C[C@H]2CC[C@@H](C1)N2C(=O)[C@H](Cc1ccc(Br)cc1)NC(=O)C1(c2ccc(OC(F)(F)F)cc2)CC1 (stereo partly drawn) yielded a metabolised at 0.5 h, 15 µM [12] of 7%.

CN1CCN(C(=O)[C@H](Cc2c[nH]c3ccccc23)NC(=O)C2(c3ccc(Cl)cc3Cl)CC2)CC1 gave a concentration at 4 h [13] of 0.7 µM, a concentration at 1 h [14] of 0.9 µM and a metabolised at 0.5 h, 15 µM [12] of 90%.

For CN1CCN(C(=O)[C@H](COCc2ccccc2)NC(=O)C2(c3ccc(Cl)cc3Cl)CC2)CC1, the metabolised at 0.5 h, 15 µM [12] was 50%.

CN1CCN(C(=O)[C@H](Cc2ccccc2)NC(=O)C2(c3ccc(Cl)cc3Cl)CC2)CC1 showed a metabolised at 0.5 h, 15 µM [12] of 80%.

Compound CN1CCN(C(=O)[C@H](Cc2ccc(Cl)cc2Cl)NC(=O)C2(c3ccc(Cl)cc3Cl)CC2)CC1 has a concentration at 4 h [13] of 5.8 µM, a concentration at 1 h [14] of 4.2 µM and a metabolised at 0.5 h, 15 µM [12] of 80%.

CN1CCN(C(=O)[C@H](Cc2ccc(Cl)cc2)NC(=O)C2(c3ccc(Cl)cc3Cl)CC2)CC1 showed a metabolised at 0.5 h, 15 µM [12] of 73%.

Work on CN1CCN(C(=O)[C@H](Cc2ccc(Br)cc2)NC(=O)C2(c3ccc(Cl)cc3Cl)CC2)CC1 yielded a metabolised at 0.5 h, 15 µM [12] of 90%.

O=C([C@H](Cc1ccc(Cl)cc1Cl)NC(=O)C1(c2ccc(Cl)cc2Cl)CC1)N1CCNCC1 gave a metabolised at 0.5 h, 15 µM [12] of 10%.

With C[C@@H]1CN(C(=O)[C@H](Cc2ccc(Cl)cc2Cl)NC(=O)C2(c3ccc(Cl)cc3Cl)CC2)CCN1 the metabolised at 0.5 h, 15 µM [12] was 30%.

In the case of C[C@H]1CN(C(=O)[C@H](Cc2ccc(Cl)cc2Cl)NC(=O)C2(c3ccc(Cl)cc3Cl)CC2)CCN1, the metabolised at 0.5 h, 15 µM [12] is reported as 40%.

Compound CN(C)CCN(C)C(=O)[C@H](Cc1ccc(Cl)cc1Cl)NC(=O)C1(c2ccc(Cl)cc2Cl)CC1 has a metabolised at 0.5 h, 15 µM [12] of 70%.

CN(C)CCN(C)C(=O)[C@H](Cc1ccc(Br)cc1)NC(=O)C1(c2ccc(Cl)cc2Cl)CC1 showed a metabolised at 0.5 h, 15 µM [12] of 90%.
